The test has as its target Her3 (Homo sapiens, UniProt P21860). As to the kind of experiment: Western blot of Her3 level in PC9 GR4 cells. It counts as cell-based. The following applies: combination with TX2-121-1 (0.5 μM), 116-9e 1.0 μM, 17-AAG 0.1 μM. Put shortly:
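Serum-starved PC9 GR4 cells were treated with test compounds, then stimulated for 30 min with 100 ng/ml NRG. Cells were lysed in Tris/NaCl/EDTA/1% NP-40 buffer with phosphatase and protease inhibitors, and protein was normalised by BCA. Lysates were resolved on 4–12% SDS-PAGE and PVDF blots were probed for p-Her3, Her3, p-Akt (Ser473), Akt, p-Erk1/2 (Thr202/Tyr204) and Erk1/2.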
A general note: A western blot detects proteins with antibodies after separation by electrophoresis.

Where a SMILES comes first, the peptide text is derived from it. The star is where a group is joined. Cbz = O=C(OCc1ccccc1)*

Chain of Her3 (P21860 20-1342): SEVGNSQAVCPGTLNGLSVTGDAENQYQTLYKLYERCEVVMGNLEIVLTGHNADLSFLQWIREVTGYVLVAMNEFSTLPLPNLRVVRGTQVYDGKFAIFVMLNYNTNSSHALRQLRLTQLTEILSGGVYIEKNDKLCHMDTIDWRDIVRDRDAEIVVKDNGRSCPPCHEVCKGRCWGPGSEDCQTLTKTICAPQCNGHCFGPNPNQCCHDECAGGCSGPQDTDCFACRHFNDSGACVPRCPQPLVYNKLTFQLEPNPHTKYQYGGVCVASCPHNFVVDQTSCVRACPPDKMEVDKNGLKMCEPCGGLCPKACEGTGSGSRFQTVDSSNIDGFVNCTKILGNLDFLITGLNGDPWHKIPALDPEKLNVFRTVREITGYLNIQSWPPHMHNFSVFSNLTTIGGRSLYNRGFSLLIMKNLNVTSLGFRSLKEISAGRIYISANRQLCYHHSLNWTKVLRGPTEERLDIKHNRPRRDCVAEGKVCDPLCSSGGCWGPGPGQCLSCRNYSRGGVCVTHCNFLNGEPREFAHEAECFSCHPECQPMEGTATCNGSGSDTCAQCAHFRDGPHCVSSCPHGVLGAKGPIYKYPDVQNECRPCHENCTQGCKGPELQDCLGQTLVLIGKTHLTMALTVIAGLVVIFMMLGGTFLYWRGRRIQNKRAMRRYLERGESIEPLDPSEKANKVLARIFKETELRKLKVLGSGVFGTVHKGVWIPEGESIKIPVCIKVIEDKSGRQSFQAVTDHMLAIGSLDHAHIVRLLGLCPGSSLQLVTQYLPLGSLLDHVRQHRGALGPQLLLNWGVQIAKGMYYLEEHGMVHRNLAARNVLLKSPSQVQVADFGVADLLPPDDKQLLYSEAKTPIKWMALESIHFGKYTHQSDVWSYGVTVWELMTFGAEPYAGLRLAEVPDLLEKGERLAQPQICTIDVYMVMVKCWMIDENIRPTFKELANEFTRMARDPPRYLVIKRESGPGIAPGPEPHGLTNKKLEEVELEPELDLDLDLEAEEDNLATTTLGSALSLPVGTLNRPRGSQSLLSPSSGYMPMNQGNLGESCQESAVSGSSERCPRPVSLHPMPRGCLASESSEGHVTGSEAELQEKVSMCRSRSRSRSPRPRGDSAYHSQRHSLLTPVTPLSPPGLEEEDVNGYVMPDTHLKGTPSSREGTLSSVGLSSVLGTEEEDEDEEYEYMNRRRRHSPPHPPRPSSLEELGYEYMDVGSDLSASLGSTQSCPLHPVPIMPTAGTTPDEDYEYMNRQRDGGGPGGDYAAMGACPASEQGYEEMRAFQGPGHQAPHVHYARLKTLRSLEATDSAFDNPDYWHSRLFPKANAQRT

Consider `C=CCNC1=C2C[C@@H](C)C[C@H](OC)[C@H](O)[C@@H](C)/C=C(\C)[C@H](OC(N)=O)[C@@H](OC)/C=C\C=C(/C)C(=O)NC(=CC1=O)C2=O` [17-AAG, 17-N-allylamino-17-demethoxygeldanamycin], for which the “effect on TX2-121-1 induced Her3 degradation” value was “enhanced degradation of Her3”. With `CC(C)C[C@@H](C=O)NC(=O)[C@H](CC(C)C)NC(=O)[C@H](CC(C)C)NC(=O)OCc1ccccc1` [MG132] (Cbz-Leu-Leu-Leu-aldehyde) the entry was “diminished”; with `CC1=C(C(=O)OCc2ccccc2)C(c2ccc(-c3ccccc3)cc2)NC(=O)N1CCCCCC(=O)O` (stereo not drawn) [116-9e, 4-[1,1′-biphenyl]-4-yl-3,4-dihydro-6-methyl-2-oxo-5-[(phenylmethoxy)carbonyl]-1(2H)-pyrimidinehexanoic acid], “enhanced degradation of Her3”.

Values taken from paper PMC4232461 (Nature chemical biology, 2014).
